The text below walks through data of ChEMBL document CHEMBL1139495, “Retro hydrazino-azapeptoids as peptidomimetics of proteasome inhibitors” (J Med Chem, 2005).

The test system of test [1] is Proteasome. Description: Inhibitory concentration against 20S proteasome chymotrypsin-like activity. It counts as subcellular.
The subject of a further test is L1210. The test can be described thus: Inhibitory concentration of the compound was determined against L1210 cells. It counts as functional, cell-based. Particulars: Mus musculus. The gist of the method: (§1)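 MTT read-out on cultured cells (murine leukemia L1210, melanoma B16, normal melanocyte Mel-A), scoring growth inhibition as either a cytostatic or a cytotoxic effect.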

The next test concerns Mel-A (Mus musculus). The test can be described thus: Inhibitory concentration of the compound was determined against melanocyte Mel-A cells.
Another test relates to B16. Description: Inhibitory concentration of the compound was determined against melanoma B16 cells. Particulars: Mus musculus. It counts as functional, cell-based. The gist of the method: as §1
In another test the target is Cathepsin B (Homo sapiens, UniProt P07858). Description: (§2) Inhibitory concentration against Cathepsin B activity. The class given is functional.
The target in test [2] is T1, Calpain-1 catalytic subunit (Homo sapiens, UniProt P07384).
T1 sequence (P07384 whole entry): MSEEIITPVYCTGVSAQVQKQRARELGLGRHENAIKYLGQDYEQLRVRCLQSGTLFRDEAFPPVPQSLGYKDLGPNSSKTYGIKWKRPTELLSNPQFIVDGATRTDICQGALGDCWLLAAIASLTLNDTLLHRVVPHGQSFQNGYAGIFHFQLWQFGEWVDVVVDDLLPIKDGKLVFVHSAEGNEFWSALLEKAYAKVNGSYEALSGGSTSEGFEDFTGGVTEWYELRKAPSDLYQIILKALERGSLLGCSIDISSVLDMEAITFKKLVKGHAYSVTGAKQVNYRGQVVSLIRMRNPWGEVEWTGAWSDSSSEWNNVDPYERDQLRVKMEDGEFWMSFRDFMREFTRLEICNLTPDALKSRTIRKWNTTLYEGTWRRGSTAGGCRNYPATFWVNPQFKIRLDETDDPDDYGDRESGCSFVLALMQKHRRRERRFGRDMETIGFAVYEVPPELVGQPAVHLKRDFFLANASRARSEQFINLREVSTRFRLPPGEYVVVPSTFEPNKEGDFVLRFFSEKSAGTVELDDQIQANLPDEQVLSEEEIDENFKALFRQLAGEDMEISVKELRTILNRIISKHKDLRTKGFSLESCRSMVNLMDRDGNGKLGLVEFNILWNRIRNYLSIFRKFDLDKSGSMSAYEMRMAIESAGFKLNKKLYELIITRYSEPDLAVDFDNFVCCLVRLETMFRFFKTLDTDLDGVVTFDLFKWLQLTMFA
The test can be described thus: Inhibitory concentration against Calpain I activity.

In test [3] the test system is Proteasome. The test can be described thus: Inhibitory effect on 20S proteasome chymotrypsin-like activity. The class given is subcellular.
Test [4] can be described thus: Inhibitory concentration against peptidyl-glutamyl peptide hydrolase activity.
Test [5] is described as follows: as §2.

Where a SMILES comes first, the peptide text is derived from it. [ ]: non-standard residue; d: D form. Nle = CCCC[C@H](N)C(=O)O Some results are limits rather than exact numbers.

For the compound `CC(C)CN(NC(=O)OCc1ccccc1)C(=O)CN(Cc1ccccc1)/N=C/c1ccccc1B(O)O`, the IC50 (usually the point on the concentration scale where inhibition reaches its midpoint) in the test with Proteasome [1] was greater than 1000 µM; in the test on L1210, 27.9 µM; in the test on Mel-A (Mus musculus) it was 45.1 µM; with B16, 65.5 µM.

On to `CC(C)CN(CC(=O)N(Cc1ccccc1)NC(=O)OCc1ccccc1)/N=C/c1ccccc1B(O)O`, for which the IC50 with Proteasome [1] is greater than 1000 µM; with L1210, 18.4 µM; with Mel-A (Mus musculus), 25.1 µM; in the test with B16, 33.5 µM.

As for `CC(C)CN(NC(=O)CN(Cc1ccccc1)/N=C/c1cccc(B(O)O)c1)c1cnccn1`, the IC50 is 500 µM with Proteasome [1], greater than 80 µM with L1210, 16.3 µM in the test with Mel-A (Mus musculus) and greater than 80 µM in the test with B16.

For the compound `CC(C)CN(CC(=O)N(Cc1ccccc1)NC(=O)OCc1ccccc1)/N=C/c1cccc(B(O)O)c1`, the IC50 in the test on Proteasome [1] is greater than 1000 µM; in the test with L1210, 16.9 µM; in the test on Mel-A (Mus musculus), 19.9 µM; in the test with B16, 20.5 µM.

In the case of `CC(C)CN(CC(=O)N(CC(C)C)NC(=O)OCc1ccccc1)NC(=O)CBr`, the half-inhibitory concentration (IC50) is greater than 1000 µM in the test on Proteasome [1], 6.5 µM in the test with L1210, 3.3 µM with Mel-A (Mus musculus) and 1.3 µM with B16.

As for `CC(C)CN(CC(=O)N(Cc1cccnc1)NC(=O)OCc1ccccc1)/N=C/c1cccc(B(O)O)c1`, the IC50 came to 350 µM in the test with Proteasome [1], 41.6 µM in the test with L1210, 40.3 µM in the test on Mel-A (Mus musculus) and 21.1 µM with B16.

Turning to `CC(C)CN(CC(=O)N(CC(C)C)NC(=O)OCc1ccccc1)NC(=O)CNNC(=O)CBr`, the IC50 in the test with Proteasome [1] was greater than 1000 µM; in the test with L1210, 7.6 µM; in the test on Mel-A (Mus musculus) it was 2.3 µM; in the test on B16, 2.5 µM.

On to `CC(C)CN(NC(=O)OCc1ccccc1)C(=O)CN(Cc1ccccc1)/N=C/c1cccc(B(O)O)c1`, for which the IC50 on Cathepsin B is greater than 1000 µM; with Proteasome [1], 53 µM; in [2], greater than 1000 µM; in the test on L1210, 16.2 µM; in the test on Mel-A (Mus musculus), 18.4 µM; in the test on B16, 20.4 µM.

With `CC(C)CN(NC(=O)CN(Cc1ccccc1)NC(=O)CBr)C(=O)OCc1ccccc1`, the IC50 was greater than 1000 µM in the test with Proteasome [1], 0.6 µM in the test with L1210 and 0.7 µM in the test on B16.

As to `CC(C)CN(NC(=O)OCc1ccccc1)C(=O)CN(Cc1cccnc1)/N=C/c1cccc(B(O)O)c1`, the IC50 in the test with Proteasome [1] was greater than 1000 µM; with L1210 it was 75 µM; in the test on Mel-A (Mus musculus), 60.9 µM; in the test with B16, 74.9 µM.

As for `CC(C)CN(CC(=O)NN(Cc1ccccc1)c1cnccn1)/N=C/c1cccc(B(O)O)c1`, the IC50 was greater than 1000 µM in the test with Proteasome [1], greater than 80 µM in the test on L1210, 33.7 µM in the test with Mel-A (Mus musculus) and greater than 80 µM in the test with B16.

Take `CC(C)CN(NC(=O)OCc1ccccc1)C(=O)CN(Cc1ccccc1)NC(=O)CBr`: the IC50 with Proteasome [1] is greater than 1000 µM; with L1210 it was 1.3 µM; in the test on Mel-A (Mus musculus) it was 1.8 µM; in the test on B16, 1.4 µM.

`CC(C)CN(NC(=O)OCc1ccccc1)C(=O)CN(Cc1ccccc1)/N=C/c1ccc(B(O)O)cc1`: the IC50 in the test with Proteasome [1] was greater than 1000 µM; in the test on L1210 it was 14.7 µM; with Mel-A (Mus musculus), 39.3 µM; with B16, 32.6 µM.

In the case of `CC(C)CN(CC(=O)N(CC(C)C)NC(=O)OCc1ccccc1)/N=C/c1cccc(B(O)O)c1`, the IC50 with Proteasome [1] worked out at 91 µM; in the test with L1210, 21.2 µM; in the test on B16, 53.9 µM.

Regarding `CC(C)CN(CC(=O)N(CC(C)C)NCC(=O)OCc1ccccc1)NC(=O)CBr`, the IC50 was greater than 1000 µM in the test with Proteasome [1], 5 µM with L1210, 4.5 µM with Mel-A (Mus musculus) and 2.2 µM in the test with B16.

Take `CC(C)CN(NC(=O)OCc1ccccc1)C(=O)CN(Cc1ccccc1)NCc1cccc(Br)c1`: the values for the concentration for half-maximal inhibition (IC50) with Proteasome [1], with L1210 and in the test with B16 were greater than 1000 µM, 30 µM and greater than 80 µM, respectively.

As for `CC(C)CN(CC(=O)NN(Cc1ccccc1)c1cnccn1)NC(=O)CBr`, the IC50 in the test on Proteasome [1] is greater than 1000 µM; with L1210, 24.1 µM; with Mel-A (Mus musculus), 14.8 µM; with B16 it was 11.4 µM.

For `CC(C)CN(CC(=O)N(CC(C)C)NC(=O)OCc1ccccc1)/N=C/c1ccccc1B(O)O`, the half-maximal inhibitory concentration (IC50) against Cathepsin B was greater than 1000 µM; with Proteasome [1], 50 µM; in test [2], greater than 1000 µM; in the test on L1210, 16.2 µM; in the test with Mel-A (Mus musculus), 17.3 µM; with B16, 26.3 µM.

Consider `CCCC[C@@H](C=O)NC(=O)[C@H](CC(C)C)NC(=O)[C@H](CC(C)C)NC(C)=O` (Ac-Leu-Leu-[Nle]-aldehyde), for which the IC50 amounted to 15 µM in the test with Proteasome [3]; 45 µM in test [4]; 1 µM in test [2]; 12 µM in test [5]; 3 µM with L1210; 14.5 µM in the test on B16.
